Columns and labels:
[1] = target: Substance-P receptor (Homo sapiens, UniProt P25103); assay: Tested in vitro for the binding affinity towards NK1 receptor in human IM-9 cells using [125I]-labeled bolton-hunter substance P as ligand; type: cell-based
Method in brief: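 IC50 from six-point concentration–response curves, each concentration in duplicate. Mean ± SEM of three separate experiments.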

[2] = species on record: Cavia porcellus; assay: Inhibition of capsaicin-induced plasma extravasation in guinea pig ureter; type: functional
Method in brief: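 Male Hartley guinea pigs (300–400 g), fasted overnight, anaesthetised with pentobarbital 25 mg/kg. Compound given po 1 h before capsaicin, at four doses. Evans Blue 30 mg/kg iv, then 5 min later 30 μM capsaicin in 0.1% BSA Krebs bicarbonate, 10 mL per animal. Killed 10 min later. Ureter extracted in formamide at 60 °C for 24 h and OD read at 600 nm. ED50 with 95% confidence limits.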

Sequence of Substance-P receptor (P25103 whole entry): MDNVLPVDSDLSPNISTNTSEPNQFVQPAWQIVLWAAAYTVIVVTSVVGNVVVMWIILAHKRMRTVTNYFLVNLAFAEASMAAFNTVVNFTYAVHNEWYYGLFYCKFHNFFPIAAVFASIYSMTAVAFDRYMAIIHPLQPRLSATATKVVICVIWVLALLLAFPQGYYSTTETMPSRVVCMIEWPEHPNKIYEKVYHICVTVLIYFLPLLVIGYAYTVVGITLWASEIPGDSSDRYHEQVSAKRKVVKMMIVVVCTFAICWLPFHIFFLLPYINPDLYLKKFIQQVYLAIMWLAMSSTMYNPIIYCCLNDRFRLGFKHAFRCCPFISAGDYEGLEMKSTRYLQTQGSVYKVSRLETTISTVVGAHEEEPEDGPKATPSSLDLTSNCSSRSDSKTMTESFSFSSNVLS

| Compound | IC50 [1] [nM] | ED50 [2] [mg/kg] |
| --- | --- | --- |
| c1ccc(CNC2C3CC4CCC(C3)N4[C@H]2C(c2ccccc2)c2ccccc2)cc1 (stereo not given in full) | 68 |  |
| COc1ccccc1CNC1C2CC3CCCC2CN3[C@H]1C(c1ccccc1)c1ccccc1 (stereo not given in full) | 1.9 |  |
| Clc1ccccc1CNC1C2CC3CCCC(C2)N3[C@H]1C(c1ccccc1)c1ccccc1 (stereo not given in full) | 58 |  |
| COc1ccccc1CNC1C2CC3CCOC(C2)N3[C@H]1C(c1ccccc1)c1ccccc1 (stereo not given in full) | 7.2 |  |
| COc1ccccc1CNC1C2C3CCC2CN(C3)[C@H]1C(c1ccccc1)c1ccccc1 (stereo not given in full) | 2.4 | 2.61 |
| FC(F)(F)c1ccccc1CNC1C2CC3CCCC(C2)N3[C@H]1C(c1ccccc1)c1ccccc1 (stereo not given in full) | 4400 |  |
| COc1ccccc1CNC1C2CC3CCC(C2)N3[C@H]1C(c1ccccc1)c1ccccc1 (stereo not given in full) | 0.92 | 4.13 |
| COc1ccccc1CN[C@H]1C2C3CCCC2CN(C3)[C@H]1C(c1ccccc1)c1ccccc1 |  | 4.43 |
| COc1ccccc1CN[C@H]1C2CCN(CC2)[C@H]1C(c1ccccc1)c1ccccc1 [CP-96345] |  | 2.83 |
| Clc1ccccc1CNC1C2CC3CCC(C2)N3[C@H]1C(c1ccccc1)c1ccccc1 (stereo not given in full) | 7.1 |  |
| Clc1ccccc1CN[C@H]1C2C3CCCC2CN(C3)[C@H]1C(c1ccccc1)c1ccccc1 | 39 |  |
| c1ccc(CNC2C3CC4CCCC(C3)N4[C@H]2C(c2ccccc2)c2ccccc2)cc1 (stereo not given in full) | 170 |  |
| c1ccc(CN[C@H]2C3C4CCCC3CN(C4)[C@H]2C(c2ccccc2)c2ccccc2)cc1 | 230 |  |

— ChEMBL document CHEMBL1127444, “Aza-tricyclic substance P antagonists” (J Med Chem, 1994)
